Legend:
[1] = test system: Musca domestica; experiment: Insecticidal activity against female Musca domestica (house fly) administered through injection into dorsal side of thorax pre-treated with 0.2% w/v NIA and 0.2% w/v PB before compound injection measured 1 hr post dose; assay type: functional
Procedure, shortened: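 Female houseflies anesthetized with CO2 were given 1 µl methanol with NIA 0.2% and PB 0.2% (w/v) topically on the abdomen. After 1 h at 25°C, 0.22 µl of compound in 50% aqueous ethanol at various concentrations was injected. Dead or paralyzed flies were counted 1 h later at 25°C, and ED50 (mol/insect) was derived by probit analysis.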

[2] = test system: Periplaneta americana; experiment: Neuroblocking potency against Periplaneta americana (American cockroach) abdominal central nerve cord assessed as compound concentration at which the frequency first reduced below 10 counts/30 secs […] by electrophysiologt method; assay type: functional
[3] = target: T1, Nicotinic acetylcholine receptor alpha 5 subunit (Musca domestica, UniProt A9XFY4); experiment: Displacement of [3HIMI from nicotinic acetylcholine receptor in Musca domestica (house fly) head membranes incubated for 60 min by liquid scintillation counting method; set-up: species or system Membrane
T1 sequence (A9XFY4 whole entry): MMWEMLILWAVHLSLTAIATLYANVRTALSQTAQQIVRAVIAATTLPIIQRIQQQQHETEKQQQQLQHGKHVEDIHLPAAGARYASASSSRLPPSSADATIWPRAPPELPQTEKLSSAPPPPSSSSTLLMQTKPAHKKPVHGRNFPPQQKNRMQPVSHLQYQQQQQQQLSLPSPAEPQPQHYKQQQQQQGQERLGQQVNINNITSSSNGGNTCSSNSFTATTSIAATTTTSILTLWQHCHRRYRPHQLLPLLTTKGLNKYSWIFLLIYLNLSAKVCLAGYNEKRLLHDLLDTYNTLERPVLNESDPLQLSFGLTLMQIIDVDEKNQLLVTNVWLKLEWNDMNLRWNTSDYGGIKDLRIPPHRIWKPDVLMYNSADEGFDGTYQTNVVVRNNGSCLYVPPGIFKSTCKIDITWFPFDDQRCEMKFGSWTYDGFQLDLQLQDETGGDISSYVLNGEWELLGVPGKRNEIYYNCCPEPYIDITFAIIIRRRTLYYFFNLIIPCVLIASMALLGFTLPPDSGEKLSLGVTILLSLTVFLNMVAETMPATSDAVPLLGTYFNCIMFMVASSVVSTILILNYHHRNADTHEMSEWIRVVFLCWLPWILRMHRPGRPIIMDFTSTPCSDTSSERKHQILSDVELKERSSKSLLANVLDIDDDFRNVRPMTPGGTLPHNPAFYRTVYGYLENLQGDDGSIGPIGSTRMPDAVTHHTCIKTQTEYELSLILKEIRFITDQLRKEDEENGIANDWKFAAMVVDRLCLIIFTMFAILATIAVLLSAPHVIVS
Procedure, shortened: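 Housefly heads homogenized in pH 7.4 phosphate/sucrose/EDTA buffer; 700 g and 125,000 g spins; pellet resuspended in pH 7.4 phosphate, 50 mM NaCl, 0.1% Triton X-100. Membranes (3 mg/ml protein) preincubated with compound in DMSO 3-5 min at 24°C, then [3H]imidacloprid 10 nM final, 60 min at 24°C. GF/B filtration; IC50 for inhibition of specific binding.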

[4] = test system: Musca domestica; experiment: Insecticidal activity against female Musca domestica (house fly) administered through injection into dorsal side of thorax measured 1 hr post dose; assay type: functional

| SMILES | ED50 [1] [fmol] | Activity [2] [µM] | IC50 [3] [nM] | ED50 [4] [fmol] |
| --- | --- | --- | --- | --- |
| C[C@H](c1ccc(Cl)nc1)N1CCN/C1=N\[N+](=O)[O-] [(R)-METHYL-IMIDACLOPRID] | 2.3 | 73 | 950 | 55 |
| C[C@@H](c1ccc(Cl)nc1)N1CCN/C1=N\[N+](=O)[O-] [(S)-METHYL-IMIDACLOPRID] | 1.1 | 5.9 | 190 | 45 |
| CN1CCC[C@H]1c1cccnc1 [NICOTINE] | – | – | 11900 | – |
| O=[N+]([O-])/N=C1\NCCN1Cc1ccc(Cl)nc1 [IMIDACLOPRID] | 0.26 | 2.3 | – | 2.2 |
| Clc1ccc([C@@H]2C[C@H]3CC[C@@H]2N3)cn1 [(+)-EPIBATIDINE] | – | – | 2790 | – |
| CN1CCC[C@@H]1c1cccnc1 [R-NICOTINE] | – | – | 422000 | – |
| CC(c1ccc(Cl)nc1)N1CCN/C1=N\[N+](=O)[O-] (racemic) [(R,S)-METHYL-IMIDACLOPRID] | 1.7 | 15 | 210 | 26 |
| Clc1ccc([C@H]2C[C@@H]3CC[C@H]2N3)cn1 [(-)-EPIBATIDINE] | – | – | 1340 | – |

— ChEMBL document CHEMBL3046221, “Asymmetric chloronicotinyl insecticide, 1-[1-(6-chloro-3-pyridyl)ethyl]-2-nitroiminoimidazolidine: preparation, resolution and biological activities toward insects and their nerve preparations” (Biosci Biotechnol Biochem, 2003)
